Measured values as given in ChEMBL document CHEMBL1177725, “6-(3,4-dichlorophenyl)-1-[(methyloxy)methyl]-3-azabicyclo[4.1.0]heptane: a new potent and selective triple reuptake inhibitor” (J Med Chem, 2010).
pIC50, pKi: −log10 of the molar value.

Key:
[1] = system: Rattus norvegicus; assay: Ex vivo SERT occupancy in Sprague-Dawley rat dorsal raphe at 10 mg/kg, po […] by autoradiography; format: functional
[2] = system: Rattus norvegicus; assay: Ex vivo SERT occupancy in Sprague-Dawley rat superior coulliculus at 10 mg/kg, po […] by autoradiography; format: functional
[3] = system: Rattus norvegicus; assay: Ex vivo SERT occupancy in Sprague-Dawley rat striatum at 10 mg/kg, po […] by autoradiography; format: functional
[4] = system: Rattus norvegicus; assay: Ex vivo SERT occupancy in Sprague-Dawley rat cortex at 10 mg/kg, po after 1 hr by autoradiography; format: functional
Procedure, shortened: (§1)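 Oral dosing in rats. SERT occupancy was taken from [3H]citalopram binding to brain cortex prepared 1 h after administration.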

[5] = system: Rattus norvegicus; assay: Ex vivo SERT occupancy in Sprague-Dawley rat cortex at 20 mg/kg, po after 1 hr by autoradiography; format: functional; procedure, shortened: as §1
[6] = system: Rattus norvegicus; assay: Ex vivo SERT occupancy in Sprague-Dawley rat cortex at 3 mg/kg, po after 1 hr by autoradiography; format: functional; procedure, shortened: as §1
[7] = system: Rattus norvegicus; assay: Ex vivo SERT occupancy in Sprague-Dawley rat cortex at 1 mg/kg, po after 1 hr by autoradiography; format: functional; procedure, shortened: as §1
[8] = system: Rattus norvegicus; assay: Ex vivo SERT occupancy in Sprague-Dawley rat cortex at 0.3 mg/kg, po after 1 hr by autoradiography; format: functional; procedure, shortened: as §1
[9] = system: Rattus norvegicus; assay: Ex vivo SERT occupancy in Sprague-Dawley rat cortex at 0.1 mg/kg, po after 1 hr by autoradiography; format: functional
[10] = system: Rattus norvegicus; assay: Ex vivo SERT occupancy in Sprague-Dawley rat cortex at 0.03 mg/kg, po after 1 hr by autoradiography; format: functional; procedure, shortened: as §1
[11] = Ratio of drug level in brain to blood in rat; format: ADME, tissue-based
[12] = Half life in rat; format: ADME, organism-based; conditions: in vivo
[13] = Blood clearance in rat; format: ADME, organism-based
[14] = Volume of distribution in rat; format: ADME, organism-based; conditions: in vivo
[15] = Oral bioavailability in rat; format: ADME, organism-based; conditions: in vivo
[16] = biological target: Sodium-dependent dopamine transporter (Mus musculus, UniProt Q61327); assay: Displacement of [3H]WIN-35428 from DAT in mouse brain; format: tissue-based
[17] = biological target: Sodium-dependent noradrenaline transporter (Mus musculus, UniProt O55192); assay: Displacement of [3H]nisoxetine from NET in mouse brain; format: tissue-based
[18] = biological target: Sodium-dependent serotonin transporter (Mus musculus, UniProt Q60857); assay: Displacement of [3H]-citalopram from SERT in mouse cortex after 2 hrs by liquid scintillation counting
Sequence of Sodium-dependent serotonin transporter (Mus musculus, UniProt Q60857) (Q60857 whole entry): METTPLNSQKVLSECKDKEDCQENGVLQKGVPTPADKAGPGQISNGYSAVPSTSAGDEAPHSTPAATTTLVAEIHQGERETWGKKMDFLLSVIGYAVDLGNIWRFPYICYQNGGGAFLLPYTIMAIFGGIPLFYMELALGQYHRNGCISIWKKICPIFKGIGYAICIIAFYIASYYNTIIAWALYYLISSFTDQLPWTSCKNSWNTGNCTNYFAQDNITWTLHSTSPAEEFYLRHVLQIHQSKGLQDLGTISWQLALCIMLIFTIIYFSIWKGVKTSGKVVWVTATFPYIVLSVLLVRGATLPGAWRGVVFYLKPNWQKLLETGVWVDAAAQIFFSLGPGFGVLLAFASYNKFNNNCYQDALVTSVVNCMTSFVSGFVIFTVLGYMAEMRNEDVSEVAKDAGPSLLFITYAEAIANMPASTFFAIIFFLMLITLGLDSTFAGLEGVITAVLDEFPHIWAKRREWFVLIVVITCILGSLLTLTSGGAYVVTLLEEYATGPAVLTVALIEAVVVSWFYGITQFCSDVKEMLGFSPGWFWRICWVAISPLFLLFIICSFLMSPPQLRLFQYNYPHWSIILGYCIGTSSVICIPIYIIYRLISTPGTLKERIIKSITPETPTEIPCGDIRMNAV
Procedure, shortened: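 Mouse cortex membranes (7 μg protein/well) were incubated 2 h at room temperature with [³H]citalopram, added at 0.25 nM. Test compound came from a 100× DMSO solution. Nonspecific binding was defined with 10 μM fluoxetine (final). Bound ligand was collected by filtration on PEI-presoaked GF/B filters, washed with ice-cold 0.9% NaCl and scintillation counted. A four-parameter logistic fit gave pIC50, converted to pKi by Cheng-Prusoff.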

[19] = biological target: Sodium-dependent dopamine transporter (Rattus norvegicus, UniProt P23977); assay: Displacement of [3H]WIN-35428 from DAT in rat striatum after 2 hrs by liquid scintillation counting
[20] = biological target: Sodium-dependent serotonin transporter (Rattus norvegicus, UniProt P31652); assay: Displacement of [3H]-citalopram from SERT in rat cortex after 2 hrs by liquid scintillation counting
[21] = biological target: T1, Sodium-dependent dopamine transporter (Homo sapiens, UniProt Q01959); assay: Inhibition of [3H]dopamine reuptake at human DAT expressed in pig LLCPK cells after 1 hr; format: cell-based
T1 sequence (Q01959 whole entry): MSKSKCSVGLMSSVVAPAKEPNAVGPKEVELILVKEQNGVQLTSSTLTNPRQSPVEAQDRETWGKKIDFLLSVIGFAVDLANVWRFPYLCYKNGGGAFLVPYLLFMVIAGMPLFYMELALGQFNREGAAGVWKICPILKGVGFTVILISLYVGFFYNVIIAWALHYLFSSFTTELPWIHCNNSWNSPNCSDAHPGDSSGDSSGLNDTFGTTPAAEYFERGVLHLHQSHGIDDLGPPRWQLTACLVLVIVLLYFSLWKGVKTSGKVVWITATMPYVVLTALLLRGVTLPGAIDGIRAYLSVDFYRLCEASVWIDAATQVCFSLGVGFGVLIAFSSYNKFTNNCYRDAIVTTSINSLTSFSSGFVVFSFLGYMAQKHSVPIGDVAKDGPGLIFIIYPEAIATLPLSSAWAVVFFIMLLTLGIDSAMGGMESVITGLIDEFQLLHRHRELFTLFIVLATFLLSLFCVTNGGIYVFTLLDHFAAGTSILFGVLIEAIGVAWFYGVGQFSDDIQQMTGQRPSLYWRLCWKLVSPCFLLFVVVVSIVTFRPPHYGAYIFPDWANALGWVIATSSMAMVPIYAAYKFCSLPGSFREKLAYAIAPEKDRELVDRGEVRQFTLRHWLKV
Procedure, shortened: (§2)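 Uptake SPA on stably transfected LLCPK cells with SPA beads (1.5 mg/mL SERT, NET; 2 mg/mL DAT) and 0.02% Pluronic F-127 in 20 mM HEPES, 145 mM NaCl, 5 mM KCl, pH 7.4. Cells/well: SERT 25 000, NET 50 000, DAT 75 000. Started by adding 35 nM [3H]serotonin, 45 nM [3H]noradrenalin or 75 nM [3H]dopamine (solutions added); 1 h, room temperature; four-parameter fit; n = 3.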

[22] = biological target: T2, Sodium-dependent noradrenaline transporter (Homo sapiens, UniProt P23975); assay: Inhibition of [3H]noradrenalin reuptake at human NET expressed in pig LLCPK cells after 1 hr; format: cell-based; procedure, shortened: as §2
T2 sequence (P23975 whole entry): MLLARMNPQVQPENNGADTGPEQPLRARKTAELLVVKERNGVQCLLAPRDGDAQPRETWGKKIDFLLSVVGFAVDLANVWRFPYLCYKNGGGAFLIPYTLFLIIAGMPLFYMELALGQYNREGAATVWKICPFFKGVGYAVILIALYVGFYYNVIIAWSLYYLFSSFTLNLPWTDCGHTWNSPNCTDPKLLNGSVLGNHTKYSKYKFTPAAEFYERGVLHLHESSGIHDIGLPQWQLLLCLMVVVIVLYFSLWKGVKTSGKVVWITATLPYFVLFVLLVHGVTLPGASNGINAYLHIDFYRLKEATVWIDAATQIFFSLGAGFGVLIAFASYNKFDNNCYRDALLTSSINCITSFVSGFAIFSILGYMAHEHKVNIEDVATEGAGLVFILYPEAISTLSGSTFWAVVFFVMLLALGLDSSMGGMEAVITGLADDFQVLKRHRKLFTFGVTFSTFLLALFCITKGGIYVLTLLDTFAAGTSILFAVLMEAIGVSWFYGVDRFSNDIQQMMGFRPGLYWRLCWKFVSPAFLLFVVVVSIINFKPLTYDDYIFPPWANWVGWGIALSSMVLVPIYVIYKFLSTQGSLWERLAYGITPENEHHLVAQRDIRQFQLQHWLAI

[23] = biological target: T3, Sodium-dependent serotonin transporter (Homo sapiens, UniProt P31645); assay: Inhibition of [3H]serotonin reuptake at human SERT expressed in pig LLCPK cells after 1 hr; format: cell-based; procedure, shortened: as §2
T3 sequence (P31645 whole entry): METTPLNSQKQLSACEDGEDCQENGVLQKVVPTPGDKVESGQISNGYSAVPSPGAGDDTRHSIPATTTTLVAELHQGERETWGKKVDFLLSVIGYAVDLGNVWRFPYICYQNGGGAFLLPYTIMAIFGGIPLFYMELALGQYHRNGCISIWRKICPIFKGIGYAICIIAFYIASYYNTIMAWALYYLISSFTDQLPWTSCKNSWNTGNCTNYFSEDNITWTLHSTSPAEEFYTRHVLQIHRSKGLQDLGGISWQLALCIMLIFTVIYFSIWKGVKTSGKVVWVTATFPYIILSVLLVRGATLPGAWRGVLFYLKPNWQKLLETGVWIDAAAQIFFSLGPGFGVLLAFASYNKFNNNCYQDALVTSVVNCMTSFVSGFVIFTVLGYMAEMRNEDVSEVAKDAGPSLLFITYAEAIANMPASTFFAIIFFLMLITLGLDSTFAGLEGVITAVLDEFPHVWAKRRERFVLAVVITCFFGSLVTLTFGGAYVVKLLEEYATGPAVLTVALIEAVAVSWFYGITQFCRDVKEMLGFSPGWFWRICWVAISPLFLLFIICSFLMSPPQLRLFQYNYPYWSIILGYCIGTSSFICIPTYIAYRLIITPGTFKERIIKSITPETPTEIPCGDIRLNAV

[24] = biological target: T1, Sodium-dependent dopamine transporter; assay: Displacement of [3H]WIN-35428 from human recombinant DAT by SPA
Procedure, shortened: (§3)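 SPA binding on BacMam-expressed human transporter membranes (SERT 6, NET 40, DAT 20 μg/mL) with SPA beads (1 mg/mL SERT; 2 mg/mL NET, DAT), 0.02% Pluronic F-127. Radioligands: 3 nM [3H]citalopram (SERT), 10 nM [3H]nisoxetine (NET), 10 nM [3H]WIN-35,428 (DAT). Buffer 20 mM HEPES, 145 mM NaCl, 5 mM KCl, pH 7.4; overnight, room temperature; imager read; four-parameter fit, Cheng-Prusoff pKi.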

[25] = biological target: T2, Sodium-dependent noradrenaline transporter; assay: Displacement of [3H]nisoxetine from human recombinant NET by SPA; procedure, shortened: as §3
[26] = biological target: T3, Sodium-dependent serotonin transporter; assay: Displacement of [3H]citalopram from human recombinant SERT by SPA; procedure, shortened: as §3
[27] = biological target: Cytochrome P450 3A4 (Homo sapiens, UniProt P08684); assay: Inhibition of human CYP3A4 after 10 mins; format: ADME
Procedure, shortened: (§4)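 Recombinant human CYP bactosomes (0.1 mg/mL) were pre-incubated 10 min at 37 °C in 50 mM phosphate pH 7.4 with compound (0.1–10 μM) and a fluorogenic substrate. Substrates: ethoxyresorufin 0.5 μM (1A2), FCA 50 μM (2C9), BMC 10 μM (2C19), MMC 10 μM (2D6), DEF 1 μM or 7-BQ 25 μM (3A4). Adding an NADPH-regenerating system started the reaction, and metabolite fluorescence was read over 10 min. The IC50 came from rate as percent of control; miconazole served as positive control, with triplicates.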

[28] = biological target: Cytochrome P450 2D6 (Homo sapiens, UniProt P10635); assay: Inhibition of human CYP2D6 after 10 mins; format: ADME; procedure, shortened: as §4
Sequence of Cytochrome P450 2D6 (P10635 whole entry): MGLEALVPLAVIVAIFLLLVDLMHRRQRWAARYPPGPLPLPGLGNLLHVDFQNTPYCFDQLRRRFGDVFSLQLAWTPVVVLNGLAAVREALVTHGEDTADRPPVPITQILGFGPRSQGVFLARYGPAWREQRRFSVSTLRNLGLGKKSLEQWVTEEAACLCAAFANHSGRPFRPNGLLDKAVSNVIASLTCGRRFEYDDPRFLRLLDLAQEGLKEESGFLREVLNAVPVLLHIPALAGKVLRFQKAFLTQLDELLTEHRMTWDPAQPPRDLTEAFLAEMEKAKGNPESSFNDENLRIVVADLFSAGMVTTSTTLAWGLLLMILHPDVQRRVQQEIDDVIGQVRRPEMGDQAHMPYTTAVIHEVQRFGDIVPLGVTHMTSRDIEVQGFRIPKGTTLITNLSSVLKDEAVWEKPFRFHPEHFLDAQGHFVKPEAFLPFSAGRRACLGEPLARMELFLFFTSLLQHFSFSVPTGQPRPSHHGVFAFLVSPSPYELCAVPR

[29] = biological target: Cytochrome P450 2C19 (Homo sapiens, UniProt P33261); assay: Inhibition of human CYP2C19 after 10 mins; format: ADME; procedure, shortened: as §4
Sequence of Cytochrome P450 2C19 (P33261 whole entry): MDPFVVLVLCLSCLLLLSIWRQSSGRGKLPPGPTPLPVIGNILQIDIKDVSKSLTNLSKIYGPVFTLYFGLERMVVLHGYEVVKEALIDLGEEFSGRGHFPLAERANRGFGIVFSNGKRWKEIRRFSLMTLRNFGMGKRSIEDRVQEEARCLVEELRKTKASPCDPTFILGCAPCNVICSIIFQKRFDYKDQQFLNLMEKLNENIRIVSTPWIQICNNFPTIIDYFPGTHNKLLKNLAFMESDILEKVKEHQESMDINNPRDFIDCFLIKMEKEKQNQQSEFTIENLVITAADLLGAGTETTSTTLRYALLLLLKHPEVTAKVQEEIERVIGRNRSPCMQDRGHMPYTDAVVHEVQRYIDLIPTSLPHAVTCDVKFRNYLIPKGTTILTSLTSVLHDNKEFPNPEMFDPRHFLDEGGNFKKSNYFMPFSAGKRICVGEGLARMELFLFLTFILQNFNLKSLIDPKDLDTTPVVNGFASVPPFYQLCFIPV

[30] = biological target: Cytochrome P450 2C9 (Homo sapiens, UniProt P11712); assay: Inhibition of human CYP2C9 after 10 mins; format: ADME; procedure, shortened: as §4
Sequence of Cytochrome P450 2C9 (P11712 whole entry): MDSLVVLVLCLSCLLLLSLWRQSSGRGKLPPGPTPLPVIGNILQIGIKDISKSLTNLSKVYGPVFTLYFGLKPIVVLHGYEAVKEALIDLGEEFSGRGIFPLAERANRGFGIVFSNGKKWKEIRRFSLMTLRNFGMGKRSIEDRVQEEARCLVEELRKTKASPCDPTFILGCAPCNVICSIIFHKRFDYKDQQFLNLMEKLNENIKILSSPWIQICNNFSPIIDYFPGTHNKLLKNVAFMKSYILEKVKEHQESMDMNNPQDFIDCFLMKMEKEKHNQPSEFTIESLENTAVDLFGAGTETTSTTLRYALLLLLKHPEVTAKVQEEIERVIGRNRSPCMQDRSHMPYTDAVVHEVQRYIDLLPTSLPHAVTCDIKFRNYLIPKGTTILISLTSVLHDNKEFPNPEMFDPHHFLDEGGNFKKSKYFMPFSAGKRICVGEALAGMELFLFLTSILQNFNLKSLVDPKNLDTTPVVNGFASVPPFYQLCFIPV

[31] = biological target: T4, Cytochrome P450 1A2 (Homo sapiens, UniProt P05177); assay: Inhibition of human CYP1A2 after 10 mins; format: ADME; procedure, shortened: as §4
T4 sequence (P05177 whole entry): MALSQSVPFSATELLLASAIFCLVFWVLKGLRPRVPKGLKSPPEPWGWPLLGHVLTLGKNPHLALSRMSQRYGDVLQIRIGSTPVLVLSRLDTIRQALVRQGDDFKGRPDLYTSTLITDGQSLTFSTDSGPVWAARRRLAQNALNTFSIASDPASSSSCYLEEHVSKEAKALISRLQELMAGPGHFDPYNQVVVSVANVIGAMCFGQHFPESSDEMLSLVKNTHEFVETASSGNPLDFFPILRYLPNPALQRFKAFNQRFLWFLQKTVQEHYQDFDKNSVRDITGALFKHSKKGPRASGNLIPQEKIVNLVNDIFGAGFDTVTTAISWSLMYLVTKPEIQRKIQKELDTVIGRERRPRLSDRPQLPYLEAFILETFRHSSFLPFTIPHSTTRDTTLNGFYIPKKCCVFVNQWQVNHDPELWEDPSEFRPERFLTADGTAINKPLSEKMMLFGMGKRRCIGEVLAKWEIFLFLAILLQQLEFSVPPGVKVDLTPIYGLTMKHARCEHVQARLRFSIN

[32] = biological target: T1, Sodium-dependent dopamine transporter; assay: Displacement of [N-methyl-3H]WIN-35428 from human recombinant DAT expressed in pig LLCPK cells after 2 hrs by liquid scintillation counting; format: cell-based
[33] = biological target: T2, Sodium-dependent noradrenaline transporter; assay: Displacement of [N-methyl-3H]nisoxetine from human recombinant NET expressed in pig LLCPK cells after 2 hrs by liquid scintillation counting; format: cell-based
[34] = system: Rattus norvegicus; assay: Ex vivo SERT occupancy in Sprague-Dawley rat substantia nigra at 10 mg/kg, po […] by autoradiography; format: functional
[35] = biological target: T3, Sodium-dependent serotonin transporter; assay: Displacement of [N-methyl-3H]citalopram from human recombinant SERT expressed in pig LLCPK cells after 2 hrs by liquid scintillation counting; format: cell-based
[36] = biological target: Transporter (Rattus norvegicus, UniProt Q63380); assay: Displacement of [3H]nisoxetine from NET in rat hippocampus after 2 hrs by liquid scintillation counting; format: tissue-based
Sequence of Transporter (Q63380 whole entry): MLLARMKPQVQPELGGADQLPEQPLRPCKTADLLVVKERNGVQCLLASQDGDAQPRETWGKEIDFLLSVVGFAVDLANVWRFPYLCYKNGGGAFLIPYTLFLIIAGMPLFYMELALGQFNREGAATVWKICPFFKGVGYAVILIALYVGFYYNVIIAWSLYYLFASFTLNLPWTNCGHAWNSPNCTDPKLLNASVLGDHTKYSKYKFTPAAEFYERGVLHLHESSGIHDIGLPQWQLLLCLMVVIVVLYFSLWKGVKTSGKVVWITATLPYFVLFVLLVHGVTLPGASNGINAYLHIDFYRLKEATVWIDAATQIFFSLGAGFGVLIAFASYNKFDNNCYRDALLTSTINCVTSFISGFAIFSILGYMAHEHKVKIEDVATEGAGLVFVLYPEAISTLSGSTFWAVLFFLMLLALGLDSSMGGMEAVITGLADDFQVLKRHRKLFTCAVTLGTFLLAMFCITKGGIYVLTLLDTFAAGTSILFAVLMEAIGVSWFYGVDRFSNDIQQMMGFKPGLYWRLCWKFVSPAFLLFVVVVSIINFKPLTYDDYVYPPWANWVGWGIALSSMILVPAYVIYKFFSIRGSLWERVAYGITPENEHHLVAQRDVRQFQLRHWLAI
Procedure, shortened: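 Rat hippocampus membranes (40 μg protein/well), competition filtration binding run as for human recombinant NET: 1.5 nM [3H]nisoxetine, test compound added from 100x DMSO solution, 10 μM desipramine for nonspecific binding. Incubated for 2 h at room temperature, filtered on PEI-presoaked GF/B, and washed with ice-cold 0.9% NaCl. Read by scintillation counting; four-parameter logistic pIC50 converted to pKi by Cheng-Prusoff.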

For `COC[C@@]12CNCC[C@]1(c1ccc(Cl)c(Cl)c1)C2` (relative stereo; 17) [GSK1360707], the Activity [1] was 87.92%, the Activity [2] was “>=95%” and the Activity [3] was “>=95%”. For the same compound, the Activity [4] was “>=95%”, the Activity [5] was 98.2% and the Activity [6] was 82.8%. For the same compound, the Activity [7] was 58.2%, the Activity [8] was 36.3% and the Activity [9] was 12.6%. For the same compound, the Activity [10] was 4.6%, the Kp [11] was 6.3 and the half-life [12] was 1.7 h. The clearance [13] was 48 mL/min, the Vd [14] was 5.8 L/kg and the bioavailability [15] was 54%. It also gave a pKi [16] of 8.00, a pKi [17] of 8.80 and a pKi [18] of 8.80. For the same compound, the pKi [19] was 8.00, the pKi [20] was 8.90 and the pIC50 [21] was 8.70. It also gave a pIC50 [22] of 8.70, a pIC50 [23] of 8.40 and a pKi [24] of 7.92. It also gave a pKi [25] of 7.92, a pKi [26] of 8.98 and a pIC50 [27] of 5.00. For the same compound, the pIC50 [28] was 5.52, the pIC50 [29] was 5.00 and the pIC50 [30] was 5.00. For the same compound, the pIC50 [31] was 5.00, the pKi [32] was 8.00 and the pKi [33] was 8.10. For the same compound, the Activity [34] was “>=95%”, the pKi [35] was 9.20 and the pKi [36] was 8.60.
